Assay results reported in ChEMBL document CHEMBL1145095, “New bivalent PKC ligands linked by a carbon spacer: enhancement in binding affinity” (J Med Chem, 2003).

How the values were obtained:
[1] = target: T1, Protein kinase C delta type (Mus musculus, UniProt P28867); assay: Tested for ability to displace […] phorbol 12,13- dibutyrate binding from recombinant C1b domain of murine Protein kinase C delta in presence of [Ca2+]
[2] = target: T1, Protein kinase C delta type; assay: Tested for ability to displace […] phorbol 12,13- dibutyrate binding from recombinant murine Protein kinase C delta in presence of [Ca2+]
[3] = target: T2, Protein kinase C gamma type (Homo sapiens, UniProt P05129); assay: Binding affinity for human Protein kinase C gamma with [Ca2+]
Outline: (§1)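 Ligand interaction with each PKC isozyme (α, δ, β1, γ or ε) was measured as competition by the nonradioactive ligand against [³H]PDBU binding to that isozyme, using an earlier published method. Affinities are expressed as Ki.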

[4] = target: T3, Protein kinase C delta type (Homo sapiens, UniProt Q05655); assay: Inhibition of human Protein kinase C delta; outline: as §1
[5] = target: T4, Protein kinase C beta type (Homo sapiens, UniProt P05771); assay: Binding affinity for human PKC beta-1; outline: as §1
[6] = target: T5, Protein kinase C epsilon type (Homo sapiens, UniProt Q02156); assay: Inhibition of human Protein kinase C epsilon; outline: as §1
T5 sequence (Q02156 whole entry): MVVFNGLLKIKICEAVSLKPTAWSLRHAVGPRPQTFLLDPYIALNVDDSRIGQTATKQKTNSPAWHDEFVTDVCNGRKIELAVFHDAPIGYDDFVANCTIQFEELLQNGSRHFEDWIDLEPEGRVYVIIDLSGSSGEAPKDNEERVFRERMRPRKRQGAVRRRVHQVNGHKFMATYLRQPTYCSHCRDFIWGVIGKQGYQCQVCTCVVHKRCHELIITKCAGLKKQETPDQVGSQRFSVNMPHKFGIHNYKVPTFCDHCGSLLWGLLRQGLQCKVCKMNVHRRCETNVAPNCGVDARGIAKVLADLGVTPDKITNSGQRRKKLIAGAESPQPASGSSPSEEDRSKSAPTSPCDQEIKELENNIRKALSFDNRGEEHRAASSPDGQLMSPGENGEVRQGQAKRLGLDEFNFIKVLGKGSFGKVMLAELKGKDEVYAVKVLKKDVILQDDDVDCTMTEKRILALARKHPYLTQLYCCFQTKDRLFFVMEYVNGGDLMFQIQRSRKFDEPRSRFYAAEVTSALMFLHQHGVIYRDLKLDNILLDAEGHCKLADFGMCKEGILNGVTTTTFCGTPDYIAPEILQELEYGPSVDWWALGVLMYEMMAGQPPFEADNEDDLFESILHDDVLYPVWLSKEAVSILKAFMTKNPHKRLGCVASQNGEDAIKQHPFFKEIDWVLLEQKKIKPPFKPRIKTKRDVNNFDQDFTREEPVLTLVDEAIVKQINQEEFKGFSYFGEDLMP

[7] = target: T3, Protein kinase C delta type; assay: Binding affinity for human Protein kinase C delta; outline: as §1
[8] = target: T2, Protein kinase C gamma type; assay: Inhibition of human Protein kinase C gamma with [Ca2+]; outline: as §1
[9] = target: T4, Protein kinase C beta type; assay: Inhibition of human PKC beta-1; outline: as §1
[10] = target: T5, Protein kinase C epsilon type; assay: Binding affinity for human Protein kinase C epsilon; outline: as §1

T1 sequence (P28867 whole entry, the tested form may be a part): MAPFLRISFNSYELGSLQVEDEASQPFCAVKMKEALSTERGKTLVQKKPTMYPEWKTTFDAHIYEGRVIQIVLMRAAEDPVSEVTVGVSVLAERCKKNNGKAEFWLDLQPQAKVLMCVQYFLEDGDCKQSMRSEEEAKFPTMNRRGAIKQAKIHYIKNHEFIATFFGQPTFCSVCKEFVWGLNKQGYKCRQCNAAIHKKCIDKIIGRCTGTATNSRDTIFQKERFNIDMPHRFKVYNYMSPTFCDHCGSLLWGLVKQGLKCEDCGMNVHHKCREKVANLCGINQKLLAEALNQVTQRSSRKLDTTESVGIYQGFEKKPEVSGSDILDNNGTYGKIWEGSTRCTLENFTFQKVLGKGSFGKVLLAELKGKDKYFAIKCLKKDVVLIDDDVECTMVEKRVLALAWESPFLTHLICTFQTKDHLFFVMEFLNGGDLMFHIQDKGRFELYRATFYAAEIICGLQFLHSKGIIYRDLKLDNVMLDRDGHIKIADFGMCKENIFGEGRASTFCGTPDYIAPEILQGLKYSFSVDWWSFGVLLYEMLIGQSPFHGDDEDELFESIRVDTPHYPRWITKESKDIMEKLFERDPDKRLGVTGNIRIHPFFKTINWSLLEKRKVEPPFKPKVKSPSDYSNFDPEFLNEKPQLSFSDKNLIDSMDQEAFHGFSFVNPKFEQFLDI
T3 sequence (Q05655 whole entry): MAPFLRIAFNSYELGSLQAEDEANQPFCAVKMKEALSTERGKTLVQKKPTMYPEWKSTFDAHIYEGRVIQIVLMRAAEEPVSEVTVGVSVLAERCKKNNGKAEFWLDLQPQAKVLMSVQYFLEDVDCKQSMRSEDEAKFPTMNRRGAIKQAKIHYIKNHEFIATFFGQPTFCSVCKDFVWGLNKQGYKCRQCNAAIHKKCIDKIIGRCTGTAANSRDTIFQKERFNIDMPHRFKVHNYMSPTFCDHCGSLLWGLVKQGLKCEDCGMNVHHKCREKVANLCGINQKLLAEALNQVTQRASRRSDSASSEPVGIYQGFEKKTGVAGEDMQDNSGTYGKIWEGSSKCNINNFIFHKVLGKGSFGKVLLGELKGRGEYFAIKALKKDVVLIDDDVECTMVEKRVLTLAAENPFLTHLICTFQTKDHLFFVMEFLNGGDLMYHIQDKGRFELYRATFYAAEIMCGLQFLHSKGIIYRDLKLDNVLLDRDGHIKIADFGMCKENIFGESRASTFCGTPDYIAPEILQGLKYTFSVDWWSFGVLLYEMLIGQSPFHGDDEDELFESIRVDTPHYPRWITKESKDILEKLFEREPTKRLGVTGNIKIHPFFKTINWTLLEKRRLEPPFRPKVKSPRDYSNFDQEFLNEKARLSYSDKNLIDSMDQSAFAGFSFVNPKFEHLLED
T4 sequence (P05771 whole entry): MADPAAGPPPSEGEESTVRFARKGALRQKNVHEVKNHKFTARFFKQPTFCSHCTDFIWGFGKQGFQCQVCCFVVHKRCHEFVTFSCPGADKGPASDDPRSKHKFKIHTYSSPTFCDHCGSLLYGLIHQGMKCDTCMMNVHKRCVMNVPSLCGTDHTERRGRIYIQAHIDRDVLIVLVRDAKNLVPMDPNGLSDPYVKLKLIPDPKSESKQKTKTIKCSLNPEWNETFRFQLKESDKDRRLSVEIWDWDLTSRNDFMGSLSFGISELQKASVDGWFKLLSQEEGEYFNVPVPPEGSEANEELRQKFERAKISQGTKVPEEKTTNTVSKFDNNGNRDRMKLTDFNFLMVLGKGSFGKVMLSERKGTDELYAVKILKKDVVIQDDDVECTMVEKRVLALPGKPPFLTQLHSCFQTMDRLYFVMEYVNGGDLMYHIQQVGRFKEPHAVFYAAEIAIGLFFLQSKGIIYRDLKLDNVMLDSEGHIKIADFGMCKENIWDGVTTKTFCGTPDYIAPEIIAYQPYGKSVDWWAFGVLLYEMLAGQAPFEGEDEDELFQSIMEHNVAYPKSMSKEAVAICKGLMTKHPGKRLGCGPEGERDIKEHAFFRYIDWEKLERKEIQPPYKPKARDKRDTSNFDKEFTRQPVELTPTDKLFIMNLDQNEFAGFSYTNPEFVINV

| SMILES | Ki [1] | Ki [2] | other results |
| --- | --- | --- | --- |
| CC(C)[C@H]1C(=O)N[C@H](CO)Cc2cc(NC(=O)CCCCCCC(=O)Nc3ccc4c(c3)N(C)[C@@H](C(C)C)C(=O)N[C@H](CO)C4)ccc2N1C | 30.6 nM | 170 nM | – |
| CC(C)[C@H]1C(=O)N[C@H](CO)Cc2cc(NC(=O)CCCCC(=O)Nc3ccc4c(c3)N(C)[C@@H](C(C)C)C(=O)N[C@H](CO)C4)ccc2N1C | 16.8 nM | 67.8 nM | – |
| CC(C)[C@H]1C(=O)N[C@H](CO)C1c1ccc(OC(=O)CCCCCCCCCCC(=O)Oc2ccc([C@H]3[C@@H](C(C)C)C(=O)N[C@@H]3CO)c3ccccc23)c2ccccc12 (stereo not given in full) | – | 44.8 nM | – |
| CC(C)[C@H]1C(=O)N[C@H](CO)Cc2cc(NC(=O)CCCCCCCCC(=O)Nc3ccc(O)c4ccccc34)ccc2N1C | 4.4 nM | 21.6 nM | – |
| CC(C)[C@H]1C(=O)N[C@H](CO)Cc2cc(NC(=O)CCCCCCCCC(=O)Nc3ccc4c(c3)N(C)[C@@H](C(C)C)C(=O)N[C@H](CO)C4)ccc2N1C | 1.27 nM | 5.75 nM | – |

Now those with a lower Ki [2], led by results:

| Ki [1] | Ki [2] | SMILES | other results |
| --- | --- | --- | --- |
| 0.33 nM | 0.78 nM | CC(C)[C@H]1C(=O)N[C@H](CO)Cc2cc(NC(=O)CCCCCCCCCCCCC(=O)Nc3ccc4c(c3)N(C)[C@@H](C(C)C)C(=O)N[C@H](CO)C4)ccc2N1C | Kd [3]: 0.16 nM; Ki [4]: 2.12 nM; Kd [5]: 0.19 nM; Ki [6]: 0.55 nM; Kd [7]: 1 nM; Ki [8]: 1.5 nM; Ki [9]: 1.42 nM; Kd [10]: 0.37 nM |
| 0.11 nM | 0.38 nM | CC(C)[C@H]1C(=O)N[C@H](CO)Cc2cc(NC(=O)CCCCCCCCCCCCCCCCCCCCC(=O)Nc3ccc4c(c3)N(C)[C@@H](C(C)C)C(=O)N[C@H](CO)C4)ccc2N1C | – |
| 0.48 nM | 1.31 nM | CC(C)[C@H]1C(=O)N[C@H](CO)Cc2cc(NC(=O)CCCCCCCCCCC(=O)Nc3ccc4c(c3)N(C)[C@@H](C(C)C)C(=O)N[C@H](CO)C4)ccc2N1C | – |
| 0.14 nM | 0.36 nM | CC(C)[C@H]1C(=O)N[C@H](CO)Cc2cc(NC(=O)CCCCCCCCCCCCCCC(=O)Nc3ccc4c(c3)N(C)[C@@H](C(C)C)C(=O)N[C@H](CO)C4)ccc2N1C | – |
